Measured values published in PubChem BioAssay.
Results filed as inconclusive are left out.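 How the source made its calls, unless noted: active means inhibition over a set limit, the all-compound mean plus 3 SD, in both replicate runs; inconclusive means over that limit in just one replicate run; inactive means at or under that limit in both runs.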

Experiments:
[1] = OD615 S. cerevisiae growth inhibition, permissive medium, pilot counter-assay, permissive growth control for S. cerevisiae lifespan shortening project (AID 705;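 active means growth inhibition above 25% in both replicates, a cutoff set 3 SD above the mean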); details: OD615, 24 h, at 10 µM, active compounds read high
In short: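 Material: engineered DeaD yeast; compound dosing: one dose 10 µM, DMSO 0.25% final; measure: yeast growth inhibition indicated by reduced 24 h OD615; detection: OD615 turbidity read; incubation: cells pre-grown 4 h, then 24 h compound exposure, 30 °C humidified; medium: permissive synthetic complete medium with raffinose and galactose carbon sources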

[2] = Restrictive medium S. cerevisiae growth inhibition, OD615, pilot screen of yeast lifespan reduction project, restrictive growth control (AID 706;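 active means growth inhibition above a set limit, 3 SD over mean compound inhibition, in both replicates, cut at about 43% in these data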;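 further: modified DeaD lifespan yeast strain shifted to restrictive glucose medium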); details: OD615, 48 h, at 10 µM, active compounds read high
In short: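 material = engineered S. cerevisiae DeaD strain | medium = glucose-based CSMM-D restrictive medium | times = 4 h pre-incubation, 48 h exposure at 30 °C | technique = OD615 absorbance reading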

[3] = viability gain of MRP-1-high H69AR cells under doxorubicin, pilot screen, MRP-1 activator project, CellTiter-Glo, duplicate (AID 807;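 active means viability increase at or above a cutoff of the median across tested compounds plus 3 SD, cut at about 8.5% in these data, passing the limit was not always enough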;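 further: compound pretreatment 18-22 h then 72 h combined with doxorubicin; 0% = doxorubicin alone and 100% = vehicle without doxorubicin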); details: H69AR viability with doxorubicin, CellTiter-Glo luminescence; at 10 µM; active compounds read high
[4] = growth suppression of beta-catenin knockout HCT116, pilot screen, human colon tumor cells (AID 823;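 active means cell viability at or below a set limit in both duplicate runs, the limit being the all-compound median minus 4 SD, cut at about 23% in these data, passing the limit was not always enough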;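 further: 0% = wells killed by 20 µM Hyamine and 100% = untreated DMSO cell wells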); details: CellTiter-Glo, 60 h, at 10 µM, active compounds read low
[5] = growth suppression of PTEN-deleted HCT116, pilot screen, cell-based, HCT116 clonal line, CellTiter-Glo (AID 824;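 active means viability at or below 27.92% in each of two runs, the all-compound median minus 4 SD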;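 further: 0% = 20 µM Hyamine control and 100% = vehicle cell control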); details: 60 h, at 10 µM, active compounds read low
[6] = inhibitors of the yeast RAM network, pilot screen, dse1pr::URA3 reporter, 5-FOA selection (AID 869);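 further: 0% = DMSO wells with no growth and 100% = 10 µM 1-NA-PP1 with full growth; RAM network block rescues cells from 5-FOA so hits raise OD615 growth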; details: S. cerevisiae dse1pr::URA3 5-FOA growth, OD615, 2 d; at 10 µM; active compounds read high; strain carries analog-sensitive mutant Cbk1 kinase
[7] = RAM signaling pathway blockade in yeast – S. cerevisiae, Pdr1DBD-CYC8 efflux-inhibited sensitized strain, primary screen (AID 1298;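 active means RAM network inhibition above 8.4% in each of two replicates, 3 SD over the compound average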;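 further: 0% = DMSO untreated cells without growth and 100% = 10 µM 1-NA-PP1 full growth; higher means more yeast growth rescued from 5-FOA killing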); details: S. cerevisiae cbk1-as DSE1-URA3 strain, 5-FOA growth OD615, 2 d; at 50 µM; active compounds read high

Cc1noc(NS(=O)(=O)c2ccc(NC(=O)CCn3c(=O)oc4ccccc43)cc2)c1C
inactive: growth inhibition [1] 0.07% | growth inhibition [2] -7.86% | viability increase [3] -1.22% | viability [4] 97.7% | viability [5] 96.2% | inhibition [6] 1.24% | RAM network inhibition [7] 6.07%

COc1cc2[nH]c(=O)n(CCC(=O)NCc3cccnc3)c(=O)c2cc1OC
inactive: growth inhibition [1] -19.1% | growth inhibition [2] -23.9% | viability increase [3] -1.46% | viability [4] 98.7% | viability [5] 95.8% | inhibition [6] 2.92% | RAM network inhibition [7] 2.26%

CSCC[C@@H](C(=O)Nc1ccc2c(c1)OCCO2)N1Cc2ccccc2C1=O
inactive: growth inhibition [1] 3.3% | growth inhibition [2] 1.73% | viability increase [3] -2.91% | viability [4] 99.3% | viability [5] 92.3% | inhibition [6] 0.83% | RAM network inhibition [7] 4.13%

CC1CC=C2C(C#N)=C(N)C(C#N)(C#N)C(c3cccs3)C2C1 (stereo not given)
inactive: growth inhibition [1] -11% | growth inhibition [2] -6.39% | viability increase [3] -4.25% | viability [4] 85.5% | viability [5] 85.7% | inhibition [6] 2.66% | RAM network inhibition [7] 3.84%

Cn1c(=O)c2c(nc(CN3CCN(C(=O)c4ccco4)CC3)n2Cc2ccccc2F)n(C)c1=O
inactive: growth inhibition [1] -1.06% | growth inhibition [2] -6.51% | viability increase [3] -4.26% | viability [4] 101% | viability [5] 89.8% | inhibition [6] 2.1% | RAM network inhibition [7] 3.22%

c1ccc2c(c1)nc(NCC1CCCO1)c1nnnn12 (stereo not given)
inactive: growth inhibition [1] -4.03% | growth inhibition [2] 4.6% | viability increase [3] -3.64% | viability [4] 101% | viability [5] 97.6% | inhibition [6] 1.34% | RAM network inhibition [7] 2.87%

CCOC(=O)CN1CC23C=CC(O2)C(C(=O)NC2CCCCCC2)C3C1=O (stereo not given)
inactive: growth inhibition [1] -6.04% | growth inhibition [2] 3.45% | viability increase [3] -2.93% | viability [4] 99.3% | viability [5] 94.5% | inhibition [6] 1.36% | RAM network inhibition [7] 0.37%

COc1ccc(Cl)cc1N(CC(=O)N1CCN(Cc2ccccc2)CC1)S(C)(=O)=O
inactive: growth inhibition [1] -5.27% | growth inhibition [2] -11.1% | viability increase [3] -0.51% | viability [4] 95.9% | viability [5] 92.8% | inhibition [6] 1.38% | RAM network inhibition [7] 0.41%

O=C(NCc1cccnc1)c1ccc(CS(=O)(=O)c2ccc(Br)cc2)o1
inactive: growth inhibition [1] -8.28% | growth inhibition [2] -13.7% | viability increase [3] -1.28% | viability [4] 95.3% | viability [5] 92.8% | inhibition [6] 0.655% | RAM network inhibition [7] 3.41%

CC(=O)N1C(C(=O)O)CSC1c1ccc(C)cc1 (stereo not given)
inactive: growth inhibition [1] 4.69% | growth inhibition [2] 8.76% | viability increase [3] -0.04% | viability [4] 95.3% | viability [5] 95.6% | inhibition [6] -0.43% | RAM network inhibition [7] -1.41%

COc1ccc(O)c(-c2[nH]ncc2C(=O)c2ccccc2)c1
inactive: growth inhibition [1] -14.7% | growth inhibition [2] -2.28% | viability increase [3] -2.45% | viability [4] 101% | viability [5] 94.8% | inhibition [6] 1.27% | RAM network inhibition [7] 4.35%

COc1ccc(-c2cc(C(F)F)n3ncc(C(=O)NCCCN4CCCC4=O)c3n2)cc1
inactive: growth inhibition [1] -3.45% | growth inhibition [2] -7.12% | viability increase [3] -4.32% | viability [4] 78.5% | viability [5] 73.5% | inhibition [6] -0.515% | RAM network inhibition [7] 3.32%

COc1cc(C(=O)Nc2ccc(S(=O)(=O)Nc3onc(C)c3C)cc2)cc(OC)c1OC
inactive: growth inhibition [1] -5.13% | growth inhibition [2] -14.8% | viability increase [3] 0.55% | viability [4] 104% | viability [5] 105% | inhibition [6] 0.945% | RAM network inhibition [7] 4%

Cc1ccnc(SCCn2c(N3CCN(c4ccccc4)CC3)nc3c2c(=O)[nH]c(=O)n3C)n1
inactive: growth inhibition [1] -8.81% | growth inhibition [2] 5.83% | viability increase [3] -3.59% | viability [4] 89.4% | viability [5] 76.8% | inhibition [6] 2.09% | RAM network inhibition [7] 4.01%

COc1ccc(NC(=O)N(Cc2cccnc2)Cc2ccccc2Cl)c(OC)c1
inactive: growth inhibition [1] 0.09% | growth inhibition [2] -1.88% | viability increase [3] -3.53% | viability [4] 91.2% | viability [5] 93.9% | inhibition [6] 1.02% | RAM network inhibition [7] -0.05%

O=C(C1CCN(S(=O)(=O)c2cccc3cccnc23)CC1)N1CCN(c2ccc(Cl)cc2)CC1
inactive: growth inhibition [1] -3.56% | growth inhibition [2] 0.215% | viability increase [3] -1.23% | viability [4] 31.1% | viability [5] 38.6% | inhibition [6] 1.4% | RAM network inhibition [7] 4.56%

Cn1c(NC(=O)C(C)(C)Oc2ccc(Cl)cc2)cc(=O)n(C)c1=O
inactive: growth inhibition [1] -1.72% | growth inhibition [2] -8.67% | viability increase [3] -0.77% | viability [4] 94.7% | viability [5] 91.3% | inhibition [6] 2.34% | RAM network inhibition [7] -2.22%

O=c1oc(-c2cccs2)nc2sc3c(c12)CCCCC3
inactive: growth inhibition [1] -8.22% | growth inhibition [2] -6.44% | viability increase [3] 1.51% | viability [4] 89% | viability [5] 80.3% | inhibition [6] 1.86% | RAM network inhibition [7] 4.13%

O=C1c2ccccc2C(O)N1Cc1ccc2c(c1)OCO2 (stereo not given)
inactive: growth inhibition [1] 4.13% | growth inhibition [2] -0.895% | viability increase [3] -0.74% | viability [4] 103% | viability [5] 106% | inhibition [6] 0.38% | RAM network inhibition [7] 1.6%

O=C(O)c1cc(-c2ccc(Cl)cc2)n[nH]1
inactive: growth inhibition [1] -6.99% | growth inhibition [2] 0.335% | viability increase [3] -0.39% | viability [4] 100% | viability [5] 96% | inhibition [6] 0.27% | RAM network inhibition [7] 0.61%

CCCc1nnc(SCC(=O)O)n1/N=C/c1ccc2c(c1)OCO2
inactive: growth inhibition [1] 8.88% | growth inhibition [2] 34.1% | viability increase [3] -2.31% | viability [4] 102% | viability [5] 101% | inhibition [6] 0.54% | RAM network inhibition [7] 0.41%

CCOC(=O)N1CCC(N2C(=O)c3ccccc3C2=O)CC1
inactive: growth inhibition [1] -1.78% | growth inhibition [2] -3.71% | viability increase [3] 0.37% | viability [4] 102% | viability [5] 98.8% | inhibition [6] 1.98% | RAM network inhibition [7] -0.31%

CCOc1ccc(Br)cc1/C=N/O
inactive: growth inhibition [1] -17.4% | growth inhibition [2] -29.9% | viability increase [3] -1.73% | viability [4] 80.3% | viability [5] 87.1% | inhibition [6] 0.11% | RAM network inhibition [7] -0.16%

COc1ccc(NC2=C(C)C(=O)CC2)cc1
inactive: growth inhibition [1] 7.55% | growth inhibition [2] -3.12% | viability increase [3] -4.82% | viability [4] 65.9% | viability [5] 69.5% | inhibition [6] 0.505% | RAM network inhibition [7] 1.49%

CC1=C(C(=O)OCC2CCCO2)C(c2ccccc2)NC(=O)N1 (stereo not given)
inactive: growth inhibition [1] -9.26% | growth inhibition [2] -17.9% | viability increase [3] -0.06% | viability [4] 103% | viability [5] 99.8% | inhibition [6] 1.33% | RAM network inhibition [7] -0.93%

O=C(CNC(=O)c1cnccn1)Nc1ccc(F)c(F)c1F
inactive: growth inhibition [1] -8.69% | growth inhibition [2] 2.7% | viability increase [3] 1.31% | viability [4] 99.9% | viability [5] 92.8% | inhibition [6] 2.68% | RAM network inhibition [7] 7.87%

Cc1cc(NC(=O)CSc2cn(C)c3ccccc23)no1
inactive: growth inhibition [1] -8.73% | growth inhibition [2] 4.95% | viability increase [3] -2.87% | viability [4] 97.6% | viability [5] 99.1% | inhibition [6] 0.48% | RAM network inhibition [7] 1.44%

COCC(C)NC(=O)NC1(C(F)(F)F)Oc2ccc(Cl)cc2O1 (stereo not given)
inactive: growth inhibition [1] -10% | growth inhibition [2] -25.1% | viability increase [3] -5.78% | viability [4] 32.7% | viability [5] 38% | inhibition [6] 0.985% | RAM network inhibition [7] 4.1%

COc1cc(NS(=O)(=O)c2ccc(NC(=O)C34CC5CC(CC(C5)C3)C4)cc2)ncn1
inactive: growth inhibition [1] -0.475% | growth inhibition [2] -24.6% | viability increase [3] -1.47% | viability [4] 98.1% | viability [5] 91.9% | inhibition [6] 2.73% | RAM network inhibition [7] 8.43%

CC1Cc2nc(SCC(=O)NCc3ccco3)n(-c3ccccc3)c(=O)c2S1 (stereo not given)
inactive: growth inhibition [1] -6.6% | growth inhibition [2] -7.02% | viability increase [3] -4.56% | viability [4] 103% | viability [5] 99% | inhibition [6] 0.405% | RAM network inhibition [7] 6.31%

O=S(=O)(CCc1ccccc1)N1CCOCC1
inactive: growth inhibition [1] 1.85% | growth inhibition [2] -1.08% | viability increase [3] -1.35% | viability [4] 106% | viability [5] 103% | inhibition [6] 0.8% | RAM network inhibition [7] 2.83%

CCCc1cc(=O)oc2cc(OCC(=O)N(C)C)c(Cl)cc12
inactive: growth inhibition [1] -3.68% | growth inhibition [2] 6.56% | viability increase [3] -0.5% | viability [4] 99.6% | viability [5] 93.9% | inhibition [6] 1.73% | RAM network inhibition [7] -1.29%

Cn1nc(-c2ccc(Cl)cc2)c2cc(C(=O)N3CCN(C(=O)c4ccco4)CC3)sc21
inactive: growth inhibition [1] 5.26% | growth inhibition [2] 15.6% | viability increase [3] -6.46% | viability [4] 66.6% | viability [5] 66.2% | inhibition [6] 0.755% | RAM network inhibition [7] 4.92%

O=C(c1ccccc1)c1ccc(N2CCCC2)cc1
inactive: growth inhibition [1] -1.86% | growth inhibition [2] 7.65% | viability increase [3] -2.59% | viability [4] 93% | viability [5] 96.4% | inhibition [6] 1.23% | RAM network inhibition [7] 1.03%

COc1ccc(Cl)cc1C(=O)N(Cc1nc(-c2cccc(C)c2)no1)C(C)C
inactive: growth inhibition [1] -18.4% | growth inhibition [2] -10.7% | viability increase [3] 0.87% | viability [4] 58.8% | viability [5] 57.6% | inhibition [6] 2.31% | RAM network inhibition [7] 8.49%
